Experimental data from ChEMBL document CHEMBL3627607, “A Novel Pyrazolopyridine with in Vivo Activity in Plasmodium berghei- and Plasmodium falciparum-Infected Mouse Models from Structure-Activity Relationship Studies around the Core of Recently Identified Antimalarial Imidazopyridazines” (J Med Chem, 2015).

Tests used:
[1] = Volume of distribution in rat at 5 mg/kg, iv; assay type: ADME, organism-based; details: in vivo
[2] = Half life in rat at 20 mg/kg, po; assay type: ADME, organism-based; details: in vivo
[3] = Metabolic stability of the compound in mouse liver microsomes assessed as compound remaining at 0.1 uM after 30 mins by LC-MS/MS analysis; assay type: ADME; details: 0.5 h
[4] = test system: Plasmodium falciparum; experiment: Antiplasmodial activity against multidrug resistant Plasmodium falciparum K1 infected in human erythrocytes after 48 hrs by [3H]-hypoxanthine incorporation assay; assay type: functional, organism-based
[5] = test system: Plasmodium falciparum; experiment: Antiplasmodial activity against drug sensitive Plasmodium falciparum NF54 infected in human erythrocytes after 48 hrs by [3H]-hypoxanthine incorporation assay; assay type: functional, organism-based
[6] = Oral bioavailability in rat at 20 mg/kg; assay type: ADME, organism-based; details: in vivo
[7] = test system: Plasmodium berghei; experiment: Antiplasmodial activity against Plasmodium berghei ANKA expressing GFP infected in mouse assessed as means survival days at 50 mg/kg, po qd for 4 days; assay type: functional
How it was run: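 Mice (n = 3) infected with GFP-transfected P. berghei ANKA. Compounds dissolved or suspended in HPMC vehicle (0.5% w/v hydroxypropylmethylcellulose, 0.5% v/v benzyl alcohol, 0.4% v/v Tween 80, 0.9% w/v NaCl in water). Dosed orally 4, 24, 48 and 72 h after infection. Parasitemia read by flow cytometry (detection limit 0.1%). Survival recorded as mean survival time in days.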

[8] = Half life in rat at 5 mg/kg, iv; assay type: ADME, organism-based; details: in vivo
[9] = (§1) Drug level in mouse blood at 50 mg/kg, po after 24 hrs; assay type: ADME, organism-based; details: blood, read-out: Drug uptake
How it was run: (§2)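 Snapshot whole-blood levels of parent and its sulfone metabolite at 1, 4 and 24 h after the first 50 mg/kg oral dose. Samples came from the P. berghei-infected efficacy mice, dosed in HPMC suspension vehicle.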

[10] = Drug level in mouse blood at 50 mg/kg, po after 4 hrs; assay type: ADME, organism-based; details: read-out: Drug uptake; how it was run: as §2
[11] = test system: Liver microsome; experiment: Metabolic stability of the compound in rat liver microsomes assessed as compound remaining at 0.1 uM after 30 mins by LC-MS/MS analysis; assay type: ADME; details: 0.5 h
[12] = test system: Liver microsome; experiment: Metabolic stability of the compound in human liver microsomes assessed as compound remaining at 0.1 uM after 30 mins by LC-MS/MS analysis; assay type: ADME; details: 0.5 h
[13] = Plasma clearance in rat at 5 mg/kg, iv; assay type: ADME, organism-based
[14] = test system: Plasmodium berghei; experiment: Antiplasmodial activity against sporozoite stage of Plasmodium berghei expressing luciferase infected in human HepG2-A16-CD81EGFP cells preincubated with cells for 18 hrs followed by protozoal infection measured after 48 hrs by bioluminescence assay; assay type: functional, organism-based
How it was run: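 HepG2 cells were pretreated 18 h with compound, then infected with freshly dissected luciferase-expressing P. berghei sporozoites. After a further 48 h with compound, viability of exoerythrocytic forms and of HepG2 host cells was read by bioluminescence.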

[15] = test system: Plasmodium berghei; experiment: Antiplasmodial activity against Plasmodium berghei ANKA expressing GFP infected in mouse assessed as reduction of parasitemia level at 50 mg/kg, po qd for 4 days measured on day 4 post last dose by flow cytometric analysis relative to control; assay type: functional; design: scale not given: the % may be the effect or the level left
How it was run: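 Mice (n = 3) infected with GFP-transfected P. berghei ANKA. Test agents were suspended in HPMC vehicle (0.5% w/v hydroxypropylmethylcellulose, 0.5% v/v benzyl alcohol, 0.4% v/v Tween 80, 0.9% w/v NaCl in water). Dosed orally at 4, 24, 48 and 72 h post-infection. Parasitemia read by flow cytometry on day 4 (96 h), detection limit 0.1%. Activity = control-minus-treated mean % parasitemia, relative to control.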

[16] = Drug level in mouse blood at 50 mg/kg, po after 1 hr; assay type: ADME, organism-based; details: read-out: Drug uptake; how it was run: as §2
[17] = Selectivity index, ratio of IC50 for CHO cells to IC50 for multidrug resistant Plasmodium falciparum K1; assay type: toxicity, cell-based; details: hamster, read-out: Ratio IC50
[18] = Selectivity index, ratio of IC50 for CHO cells to IC50 for Plasmodium falciparum NF54; assay type: toxicity, cell-based; details: hamster, read-out: Ratio IC50
[19] = Selectivity index, ratio of IC50 for African green monkey VERO cells to IC50 for multidrug resistant Plasmodium falciparum K1; assay type: toxicity, cell-based; details: read-out: Ratio IC50
[20] = target: Voltage-gated inwardly rectifying potassium channel KCNH2 (Homo sapiens, UniProt Q12809); experiment: Inhibition of human ERG potassium channel by ionworks patch-clamp electrophysiology assay
Voltage-gated inwardly rectifying potassium channel KCNH2, sequence (Q12809 whole entry): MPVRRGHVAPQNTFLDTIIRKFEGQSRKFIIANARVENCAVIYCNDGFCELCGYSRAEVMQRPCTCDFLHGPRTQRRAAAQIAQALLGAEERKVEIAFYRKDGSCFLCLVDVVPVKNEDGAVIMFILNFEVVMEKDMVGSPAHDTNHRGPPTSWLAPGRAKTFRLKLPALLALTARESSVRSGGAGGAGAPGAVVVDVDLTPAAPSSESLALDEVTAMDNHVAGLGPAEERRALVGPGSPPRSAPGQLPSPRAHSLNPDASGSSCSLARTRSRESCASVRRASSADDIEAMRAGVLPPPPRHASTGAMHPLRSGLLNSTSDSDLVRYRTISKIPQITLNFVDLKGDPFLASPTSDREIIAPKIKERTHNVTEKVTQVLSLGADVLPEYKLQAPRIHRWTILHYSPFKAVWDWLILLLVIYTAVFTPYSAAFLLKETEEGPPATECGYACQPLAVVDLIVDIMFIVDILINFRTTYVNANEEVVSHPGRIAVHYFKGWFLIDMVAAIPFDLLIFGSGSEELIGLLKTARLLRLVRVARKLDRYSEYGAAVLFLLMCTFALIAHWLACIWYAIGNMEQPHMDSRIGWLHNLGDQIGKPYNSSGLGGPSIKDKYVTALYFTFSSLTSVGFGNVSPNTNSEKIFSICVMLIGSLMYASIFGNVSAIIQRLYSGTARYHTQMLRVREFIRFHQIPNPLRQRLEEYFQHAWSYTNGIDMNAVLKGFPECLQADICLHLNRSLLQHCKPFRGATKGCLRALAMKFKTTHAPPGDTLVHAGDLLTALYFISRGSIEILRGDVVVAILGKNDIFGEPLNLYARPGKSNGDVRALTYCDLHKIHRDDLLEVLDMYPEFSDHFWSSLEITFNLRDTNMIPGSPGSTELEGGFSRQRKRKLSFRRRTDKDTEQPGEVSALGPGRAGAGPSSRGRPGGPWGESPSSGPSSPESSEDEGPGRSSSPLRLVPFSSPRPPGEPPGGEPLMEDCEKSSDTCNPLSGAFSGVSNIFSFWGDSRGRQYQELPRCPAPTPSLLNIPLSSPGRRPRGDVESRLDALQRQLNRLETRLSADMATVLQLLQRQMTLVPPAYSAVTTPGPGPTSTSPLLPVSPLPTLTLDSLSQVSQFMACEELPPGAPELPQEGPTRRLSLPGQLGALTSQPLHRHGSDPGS

[21] = Half life in rat at 15 mg/kg, po; assay type: ADME, organism-based; details: in vivo
[22] = Selectivity index, ratio of IC50 for African green monkey VERO cells to IC50 for Plasmodium falciparum NF54; assay type: toxicity, cell-based; details: read-out: Ratio IC50
[23] = Oral bioavailability in rat at 15 mg/kg; assay type: ADME, organism-based; details: in vivo
[24] = AUC (0 to 23 hrs) in Plasmodium falciparum 3D7 infected in non-myelodepleted NOD-SCID IL2Rgammanull mouse engrafted with human erythrocytes at 1.5 mg/kg, po; assay type: ADME, organism-based; design: time < 23 hr, dose 1.5 mg/kg, route oral; details: in vivo
How it was run: (§3)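 Engrafted NSG (scid IL2Rgc null) mice infected with P. falciparum were given one oral dose per day for four days. Blood was sampled to measure parent and its sulfone metabolite.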

[25] = Oral bioavailability in rat at 10 mg/kg; assay type: ADME, organism-based; details: in vivo
[26] = test system: Liver microsome; experiment: Drug level in rat liver microsomes treated with 5-(3-(Cyclopropylsulfonyl)phenyl)-3-(4-(methylsulfinyl)-phenyl)pyrazolo[1,5-a]pyridine at 10 uM after 1 hr by LC-MS/MS analysis; assay type: ADME
How it was run: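 Metabolites identified by LC-ESI-MS/MS after in vitro incubation with rat liver microsomes.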

[27] = Half life in rat at 3 mg/kg, iv; assay type: ADME, organism-based; details: in vivo
[28] = Tmax in Plasmodium falciparum 3D7 infected in non-myelodepleted NOD-SCID IL2Rgammanull mouse engrafted with human erythrocytes at 10 mg/kg, po; assay type: ADME, organism-based; details: in vivo
How it was run: (§4)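 Humanized NSG mice infected with P. falciparum received one oral dose per day for 4 consecutive days. Blood was sampled for exposure, with levels of both parent and its main active metabolite measured. Tmax was taken from the blood concentration–time profile after oral dosing.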

[29] = Cmax in Plasmodium falciparum 3D7 infected in non-myelodepleted NOD-SCID IL2Rgammanull mouse engrafted with human erythrocytes at 0.1 mg/kg, po; assay type: ADME, organism-based; design: dose 0.1 mg/kg, route oral; details: in vivo; how it was run: as §3
[30] = test system: Blood; experiment: as §1; assay type: ADME, organism-based; details: in vivo, 24 h, BLD = below limit of detection; how it was run: as §2
[31] = AUC (0 to 8 hrs) in Plasmodium falciparum 3D7 infected in non-myelodepleted NOD-SCID IL2Rgammanull mouse engrafted with human erythrocytes at 0.1 mg/kg, po; assay type: ADME, organism-based; design: time < 8 hr, dose 0.1 mg/kg, route oral; details: in vivo; how it was run: as §3
[32] = AUC (0 to 23 hrs) in Plasmodium falciparum 3D7 infected in non-myelodepleted NOD-SCID IL2Rgammanull mouse engrafted with human erythrocytes at 10 mg/kg, po; assay type: ADME, organism-based; design: dose 10 mg/kg, time < 23 hr, route oral; details: in vivo; how it was run: as §3
[33] = AUC (0 to 23 hrs) in Plasmodium falciparum 3D7 infected in non-myelodepleted NOD-SCID IL2Rgammanull mouse engrafted with human erythrocytes at 0.5 mg/kg, po; assay type: ADME, organism-based; design: time < 23 hr, dose 0.5 mg/kg, route oral; details: in vivo; how it was run: as §3
[34] = Tmax in Plasmodium falciparum 3D7 infected in non-myelodepleted NOD-SCID IL2Rgammanull mouse engrafted with human erythrocytes at 0.5 mg/kg, po; assay type: ADME, organism-based; details: in vivo; how it was run: as §4
[35] = Plasma clearance in rat at 3 mg/kg, iv; assay type: ADME, organism-based
[36] = Cmax in Plasmodium falciparum 3D7 infected in non-myelodepleted NOD-SCID IL2Rgammanull mouse engrafted with human erythrocytes at 30 mg/kg, po; assay type: ADME, organism-based; design: dose 30 mg/kg, route oral; details: in vivo; how it was run: as §3
[37] = AUC (0 to 23 hrs) in Plasmodium falciparum 3D7 infected in non-myelodepleted NOD-SCID IL2Rgammanull mouse engrafted with human erythrocytes at 30 mg/kg, po; assay type: ADME, organism-based; design: dose 30 mg/kg, time < 23 hr, route oral; details: in vivo; how it was run: as §3
[38] = test system: Blood; experiment: Drug level in rat blood treated with 5-(3-(Cyclopropylsulfonyl)phenyl)-3-(4-(methylsulfinyl)-phenyl)pyrazolo[1,5-a]pyridine at 20 mg/kg, po and 5 mg/kg, iv by LC-MS/MS analysis; assay type: ADME, organism-based; details: in vivo
How it was run: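 Metabolites identified by LC-ESI-MS/MS in blood samples from the rat PK study (oral and intravenous dosing).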

[39] = Tmax in Plasmodium falciparum 3D7 infected in non-myelodepleted NOD-SCID IL2Rgammanull mouse engrafted with human erythrocytes at 30 mg/kg, po; assay type: ADME, organism-based; details: in vivo; how it was run: as §4
[40] = Cmax in Plasmodium falciparum 3D7 infected in non-myelodepleted NOD-SCID IL2Rgammanull mouse engrafted with human erythrocytes at 0.5 mg/kg, po; assay type: ADME, organism-based; design: dose 0.5 mg/kg, route oral; details: in vivo; how it was run: as §3
[41] = Half life in rat at 10 mg/kg, po; assay type: ADME, organism-based; details: in vivo
[42] = Cmax in Plasmodium falciparum 3D7 infected in non-myelodepleted NOD-SCID IL2Rgammanull mouse engrafted with human erythrocytes at 1.5 mg/kg, po; assay type: ADME, organism-based; design: dose 1.5 mg/kg, route oral; details: in vivo; how it was run: as §3
[43] = Tmax in Plasmodium falciparum 3D7 infected in non-myelodepleted NOD-SCID IL2Rgammanull mouse engrafted with human erythrocytes at 0.1 mg/kg, po; assay type: ADME, organism-based; details: in vivo; how it was run: as §3
[44] = Cmax in Plasmodium falciparum 3D7 infected in non-myelodepleted NOD-SCID IL2Rgammanull mouse engrafted with human erythrocytes at 10 mg/kg, po; assay type: ADME, organism-based; design: dose 10 mg/kg, route oral; details: in vivo; how it was run: as §3
[45] = Volume of distribution in rat at 3 mg/kg, iv; assay type: ADME, organism-based; details: in vivo
[46] = Tmax in Plasmodium falciparum 3D7 infected in non-myelodepleted NOD-SCID IL2Rgammanull mouse engrafted with human erythrocytes at 1.5 mg/kg, po; assay type: ADME, organism-based; details: in vivo; how it was run: as §4

For `CS(=O)(=O)c1ccc(-c2cnn3ccc(-c4cccc(S(=O)(=O)C5CC5)c4)nc23)cc1`, the Vd [1] was 0.3 L/kg, the half-life [2] was 7.8 h and the Stability [3] was “Stable”. The IC50 [4] was 0.37 nM, the IC50 [5] was 0.42 nM and the bioavailability [6] was 1%. The MSD [7] was 7 days, the half-life [8] was 2.8 h and the concentration at 24 h [9] was less than 10 nM. For the same compound, the concentration at 4 h [10] was 145 nM, the Stability [11] was “Stable” and the Stability [12] was “Stable”. The clearance [13] was 1.1 mL/min/kg, the IC50 [14] was 0.61 nM and the Activity [15] was 86%. For the same compound, the concentration at 1 h [16] was 169 nM.
With `CS(=O)(=O)c1ccc(-c2cnn3ccc(-c4cccc(S(C)(=O)=O)c4)cc23)cc1` the Vd [1] was 4.8 L/kg, the Stability [3] was “Stable” and the IC50 [5] was 8 nM. It also gave a selectivity ratio [17] greater than 1000, an MSD [7] of 4 days and a half-life [8] of 4.1 h. For the same compound, the concentration at 24 h [9] was 290 nM, the concentration at 4 h [10] was 486 nM and the Stability [11] was “Stable”. For the same compound, the selectivity ratio [18] was greater than 1000, the Stability [12] was “Stable” and the selectivity ratio [19] was greater than 1000. For the same compound, the IC50 [20] was greater than 33000 nM, the clearance [13] was 13.9 mL/min/kg and the IC50 [14] was 6.6 nM. For the same compound, the Activity [15] was 60%, the half-life [21] was 2.6 h and the selectivity ratio [22] was greater than 1000. For the same compound, the bioavailability [23] was 1% and the concentration at 1 h [16] was 7600 nM.
For `CS(=O)(=O)c1ccc(-c2cnn3ccc(-c4cccc(S(=O)(=O)C5CC5)c4)cc23)cc1`, the AUC(0-t) at 23 h [24] was 3200 ng·h/mL, the Stability [3] was “Stable” and the IC50 [4] was 2.4 nM. The IC50 [5] was 2.7 nM, the bioavailability [25] was 61% and the Drug metabolism [26] was “metabolite_detected”. The MSD [7] was 7 days, the half-life [27] was 2.7 h and the Tmax [28] was 4 h. The Cmax [29] was 25 ng/mL, the Drug uptake [30] was “BLD” and the AUC(0-t) at 8 h [31] was 139 ng·h/mL. For the same compound, the concentration at 4 h [10] was 1060 nM, the AUC(0-t) at 23 h [32] was 24800 ng·h/mL and the AUC(0-t) at 23 h [33] was 1010 ng·h/mL. For the same compound, the Stability [11] was “Stable”, the Tmax [34] was 2 h and the clearance [35] was 3.5 mL/min/kg. The Cmax [36] was 7430 ng/mL, the Stability [12] was “Stable” and the AUC(0-t) at 23 h [37] was 78300 ng·h/mL. For the same compound, the Drug metabolism [38] was “metabolite_detected”, the Tmax [39] was 8 h and the Cmax [40] was 106 ng/mL. For the same compound, the half-life [41] was 5.7 h, the IC50 [14] was 20 nM and the Cmax [42] was 467 ng/mL. The Tmax [43] was 2 h, the Cmax [44] was 2600 ng/mL and the Activity [15] was 71%. For the same compound, the Vd [45] was 0.8 L/kg, the Tmax [46] was 2 h and the concentration at 1 h [16] was 697 nM.
